Converted amounts (≈) assume the structure as drawn. The source made the active and inactive calls. The rule behind the calls is not given here.
Experiments:
[1] = Selectivity index, ratio of IC50 for human MRC5 cells to IC50 for replicating stage Mycobacterium tuberculosis H37Rv ATCC 27294; type: toxicity; details: read-out: Selectivity Index
[2] = tested on: Mycobacterium tuberculosis; experiment: Antitubercular activity against replicating stage Mycobacterium tuberculosis H37Rv ATCC 27294 after 7 days by Resazurin microtiter assay; type: functional; details: H37Rv ATCC 27294, 168 h
[3] = n-Octanol/water partition coefficient, log P of the compound by HPLC analysis; type: physicochemical
Procedure, shortened: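 Log P from n-octanol/water partition coefficient determined by HPLC method.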

MRC5 = experiment: Cytotoxicity against human MRC5 cells assessed as reduction in cell viability after 24 hrs by fluorescence assay; type: cell-based; details: MRC5, 24 h
Procedure, shortened: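 MRC-5 human lung fibroblasts; cytotoxicity reported as IC50.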

[4] = tested on: Mycobacterium tuberculosis; experiment: Antitubercular activity against dormant stage Mycobacterium tuberculosis H37Rv ATCC 27294 incubated for 10 days in anaerobic condition followed by incubation for 28 hrs in ambient gaseous condition measured after day 11 by two fold serial dilution assay; type: functional
Staphylococcus aureus = experiment: Antimicrobial activity against Staphylococcus aureus ATCC 29213 at 200 uM incubated for 16 hrs; type: functional
Candida albicans = experiment: Antimicrobial activity against Candida albicans ATCC 10231 at 200 uM incubated for 48 hrs; type: functional
Escherichia coli = experiment: Antimicrobial activity against Escherichia coli ATCC 25922 at 200 uM incubated for 16 hrs; type: functional
[5] = tested on: Mycobacterium tuberculosis; experiment: Growth inhibition of Mycobacterium tuberculosis H37Rv exposed to plasma from BALB/c mouse treated with 20 mg/kg, po administered through microemulsion vehicle as single oral dose per gavage after 1 hr by Resazurin microtiter assay; type: functional; details: read-out: GI
Procedure, shortened: (§1)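 The microemulsion was 10% cholesterol, 10% phosphatidylcholine/sodium oleate/polyoxyl 40 hydrogenated castor oil (3:6:8) and 80% phosphate buffer pH 7.4. Plasma taken at 0.3, 1, 2 or 4 h was tested by REMA for % Mtb growth inhibition, and plasma level was estimated against the in-vitro REMA MIC.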

[6] = tested on: Mycobacterium tuberculosis; experiment: Growth inhibition of Mycobacterium tuberculosis H37Rv exposed to plasma from BALB/c mouse treated with 20 mg/kg, po administered through carboxymethylcellulose vehicle as single oral dose per gavage after 4 hrs by Resazurin microtiter assay; type: functional; details: read-out: GI; procedure, shortened: as §1
[7] = tested on: Mycobacterium tuberculosis; experiment: Growth inhibition of Mycobacterium tuberculosis H37Rv exposed to plasma from BALB/c mouse treated with 20 mg/kg, po administered through microemulsion vehicle as single oral dose per gavage after 2 hrs by Resazurin microtiter assay; type: functional; details: read-out: GI; procedure, shortened: as §1
[8] = tested on: Mycobacterium tuberculosis; experiment: Growth inhibition of Mycobacterium tuberculosis H37Rv exposed to plasma from BALB/c mouse treated with 20 mg/kg, po administered through microemulsion vehicle as single oral dose per gavage after 4 hrs by Resazurin microtiter assay; type: functional; details: read-out: GI; procedure, shortened: as §1
[9] = tested on: Mycobacterium tuberculosis; experiment: Growth inhibition of Mycobacterium tuberculosis H37Rv exposed to plasma from BALB/c mouse treated with 20 mg/kg, po administered through carboxymethylcellulose vehicle as single oral dose per gavage after 0.3 hrs by Resazurin microtiter assay; type: functional; details: read-out: GI; procedure, shortened: as §1
[10] = tested on: Mycobacterium tuberculosis; experiment: Growth inhibition of Mycobacterium tuberculosis H37Rv exposed to plasma from BALB/c mouse treated with 20 mg/kg, po administered through microemulsion vehicle as single oral dose per gavage after 0.3 hrs by Resazurin microtiter assay; type: functional; details: read-out: GI; procedure, shortened: as §1
[11] = tested on: Mycobacterium tuberculosis; experiment: Growth inhibition of Mycobacterium tuberculosis H37Rv exposed to plasma from BALB/c mouse treated with 20 mg/kg, po administered through carboxymethylcellulose vehicle as single oral dose per gavage after 2 hrs by Resazurin microtiter assay; type: functional; details: read-out: GI; procedure, shortened: as §1
[12] = tested on: Mycobacterium tuberculosis; experiment: Antitubercular activity against Mycobacterium tuberculosis H37Rv ATCC 27294 under normal pH 6.8 condition; type: functional
[13] = tested on: Mycobacterium tuberculosis; experiment: Antitubercular activity against Mycobacterium tuberculosis H37Rv ATCC 27294 under acidic pH 6 condition; type: functional
[14] = tested on: Mycobacterium tuberculosis; experiment: Growth inhibition of Mycobacterium tuberculosis H37Rv exposed to plasma from BALB/c mouse treated with 20 mg/kg, po administered through carboxymethylcellulose vehicle as single oral dose per gavage after 1 hr by Resazurin microtiter assay; type: functional; details: read-out: GI; procedure, shortened: as §1

Compound	selectivity ratio [1]	MIC90 [2] [µM]	logP [3]	IC50 (MRC5) [µM]	further results
O=C(N/N=C/c1ccc2no[n+]([O-])c2c1)c1ccccc1	15.6	8.3 (≈ 2.34 µg/mL)	2.2	130	–
N#Cc1c(-c2cccs2)[n+]([O-])c2ccc(C3OCCO3)cc2[n+]1[O-]	1.4	12.1 (≈ 4.13 µg/mL)	1.9	17.3	–
N#Cc1c(-c2ccc(OC(F)(F)F)cc2)[n+]([O-])c2ccc(C3OCCO3)cc2[n+]1[O-]	4.3	15.4 (≈ 6.46 µg/mL)	2.2	66.8	–
CC(C)(C)c1ccc(C(=O)N/N=C/c2ccc3no[n+]([O-])c3c2)cc1	6.3	3.9 (≈ 1.32 µg/mL)	3.8	25.2	–
NNC(=O)c1ccncc1 [ISONIAZID]	–	0.1 (≈ 0.0137 µg/mL)	–	–	MIC90 [4]: 1.11 µM (≈ 0.152 µg/mL)
N#Cc1c(-c2ccc(Cl)cc2)[n+]([O-])c2ccc(C3OCCO3)cc2[n+]1[O-]	0.8	16.2 (≈ 5.99 µg/mL)	1.8	12.6	–
O=C(N/N=C/c1ccc2no[n+]([O-])c2c1)c1ccc([N+](=O)[O-])cc1	–	5.29 (≈ 1.73 µg/mL)	0.9	–	Activity (Staphylococcus aureus): inactive; Activity (Candida albicans): inactive; Activity (Escherichia coli): inactive
Nc1ccc(C(=O)N/N=C/c2ccc3no[n+]([O-])c3c2)cc1	78.9	10.7 (≈ 3.17 µg/mL)	1.2	841	MIC90 [4]: > 10 µM; Activity (Staphylococcus aureus): inactive; Activity (Candida albicans): inactive; Activity (Escherichia coli): inactive
N#Cc1c(-c2ccccc2)[n+]([O-])c2ccc(/C=N/NC(=O)c3ccncc3)cc2[n+]1[O-]	0.5	39.7 (≈ 16.3 µg/mL)	1	21	–
O=C(N/N=C/c1ccc2no[n+]([O-])c2c1)c1ccc(O)cc1	–	> 62	1.2	–	Activity (Staphylococcus aureus): inactive; Activity (Candida albicans): inactive; Activity (Escherichia coli): inactive
COc1ccc(-c2c(C#N)[n+]([O-])c3cc(C4OCCO4)ccc3[n+]2[O-])cc1	1.2	12 (≈ 4.38 µg/mL)	1.4	15	–
O=C(N/N=C/c1ccc2no[n+]([O-])c2c1)c1ccccc1O	–	> 62	1.3	–	–
Cc1ccc(-c2c(C#N)[n+]([O-])c3cc(C4OCCO4)ccc3[n+]2[O-])cc1	1.1	16.5 (≈ 5.76 µg/mL)	1.6	17.2	–
N#Cc1c(-c2ccco2)[n+]([O-])c2ccc(C3OCCO3)cc2[n+]1[O-]	6.8	5.2 (≈ 1.69 µg/mL)	2	35.7	–
NC(=O)c1c(COc2cccc(/C=N/NC(=O)c3ccncc3)c2)no[n+]1[O-]	3200	0.4 (≈ 0.153 µg/mL)	1.3	1280	MIC90 [4]: 4.2 µM (≈ 1.61 µg/mL)
N#Cc1c(-c2ccccc2)[n+]([O-])c2ccc(C3OCCO3)cc2[n+]1[O-]	0.9	30.8 (≈ 10.3 µg/mL)	0.7	31.9	–
NC(=O)c1c(COc2ccccc2/C=N/NC(=O)c2ccncc2)no[n+]1[O-]	2030	0.42 (≈ 0.161 µg/mL)	1.3	854	MIC90 [4]: 7.72 µM (≈ 2.95 µg/mL)
NC(=O)c1c(COc2ccc(/C=N/NC(=O)c3ccncc3)cc2)no[n+]1[O-]	2700	0.43 (≈ 0.164 µg/mL)	1.3	1160	MIC90 [4]: 2.04 µM (≈ 0.78 µg/mL)
O=C(N/N=C/c1ccc2no[n+]([O-])c2c1)c1cccc(O)c1	–	> 62	1.2	–	–
Nc1ccccc1C(=O)N/N=C/c1ccc2no[n+]([O-])c2c1	9.9	12.3 (≈ 3.66 µg/mL)	2	122	–
CO[C@H]1/C=C/O[C@@]2(C)Oc3c(C)c(O)c4c(O)c(c(/C=N/N5CCN(C)CC5)c(O)c4c3C2=O)NC(=O)/C(C)=C\C=C\[C@H](C)[C@H](O)[C@@H](C)[C@@H](O)[C@@H](C)[C@H](OC(C)=O)[C@@H]1C [RIFAMPIN]	–	–	–	–	inhibition in vivo at 20 mg/kg [5]: 63%; inhibition in vivo at 20 mg/kg [6]: 68%; inhibition in vivo at 20 mg/kg [7]: 76.3%; inhibition in vivo at 20 mg/kg [8]: 91%; inhibition in vivo at 20 mg/kg [9]: 73.7%; inhibition in vivo at 20 mg/kg [10]: 66.3%; inhibition in vivo at 20 mg/kg [11]: 62.3%; MIC90 [12]: 0.05 µM (≈ 0.0411 µg/mL); MIC90 [13]: 0.02 µM (≈ 0.0165 µg/mL); inhibition in vivo at 20 mg/kg [14]: 84%
N#Cc1c(-c2ccc(F)cc2)[n+]([O-])c2ccc(C3OCCO3)cc2[n+]1[O-]	0.9	24.3 (≈ 8.59 µg/mL)	1.3	21.8	–
Nc1cccc(C(=O)N/N=C/c2ccc3no[n+]([O-])c3c2)c1	4.6	17.8 (≈ 5.29 µg/mL)	1.4	82.1	–

Reference: ChEMBL document CHEMBL4028867, “Design, Synthesis, and Characterization of N-Oxide-Containing Heterocycles with in Vivo Sterilizing Antitubercular Activity” (J Med Chem, 2017)
